Experimental data taken from ChEMBL document CHEMBL4396917, “Synthesis and biological evaluation of novel benzylidene-succinimide derivatives as noncytotoxic antiangiogenic inhibitors with anticolorectal cancer activity in vivo” (Eur J Med Chem, 2019).
Activity calls are given as the source filed them. No cut-off for these calls is given here.

Tests used:
HUVEC [1] = assay: Antiangiogenic activity in HUVEC assessed as inhibition of VEGF-induced capillary like tube formation at 2.5 uM preincubated with VEGF for 20 mins followed by compound addition measured after 6 hrs by matrigel based tube formation assay relative to control; type: functional; settings: Homo sapiens
Method in brief: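 Matrigel (100 μL) set 1 h at 37°C; 2×10⁴ HUVECs in M200 with 10% FBS added per well plus 10 ng/mL VEGF; compound added after 20 min; incubated 6 h at 37°C, then capillary-like structures photographed.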

HT-29 [2] = assay: Induction of apoptosis in human HT-29 cells assessed as late apoptotic cells at 1 uM after 24 hrs by Annexin V-FITC/propidium iodide staining based flow cytometric analysis (reference value: 13.4%); type: cell-based; settings: ht-29, 24 h
HUVEC [3] = assay: Induction of apoptosis in VEGF-stimulated HUVEC assessed as necrotic cells at 10 uM after 24 hrs by Annexin V-FITC/propidium iodide staining based flow cytometric analysis (reference value: 12.1%); type: cell-based; settings: human
Method in brief: (§1)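 HUVECs plated at 5×10^5 per well and treated 24 h with 1, 5, 10 or 20 μM. Detached and adherent cells were pooled, washed in ice-cold PBS and resuspended in fresh medium. 1×10^5 cells were stained with annexin-V-FITC in annexin-V buffer for 20 min in the dark, then PI (50 μg/mL) was added. Read-out by flow cytometry.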

HUVEC [4] = assay: Induction of apoptosis in VEGF-stimulated HUVEC assessed as caspase-3 cleavage at 1 to 20 uM by Western blot analysis; type: cell-based; settings: human
[5] = molecular target: Vascular endothelial growth factor receptor 2 (Homo sapiens) (UniProt P35968); assay: Inhibition of VEGFR2 in VEGF-stimulated HUVEC assessed as downregulation of ERK1/2 phosphorylation at Thr202/Tyr204 residues at 1 to 10 uM pre-incubated for 2 hrs followed by VEGF stimulation and measured after 15 mins by Western blot analysis; type: cell-based
Vascular endothelial growth factor receptor 2 (Homo sapiens), sequence (P35968 whole entry): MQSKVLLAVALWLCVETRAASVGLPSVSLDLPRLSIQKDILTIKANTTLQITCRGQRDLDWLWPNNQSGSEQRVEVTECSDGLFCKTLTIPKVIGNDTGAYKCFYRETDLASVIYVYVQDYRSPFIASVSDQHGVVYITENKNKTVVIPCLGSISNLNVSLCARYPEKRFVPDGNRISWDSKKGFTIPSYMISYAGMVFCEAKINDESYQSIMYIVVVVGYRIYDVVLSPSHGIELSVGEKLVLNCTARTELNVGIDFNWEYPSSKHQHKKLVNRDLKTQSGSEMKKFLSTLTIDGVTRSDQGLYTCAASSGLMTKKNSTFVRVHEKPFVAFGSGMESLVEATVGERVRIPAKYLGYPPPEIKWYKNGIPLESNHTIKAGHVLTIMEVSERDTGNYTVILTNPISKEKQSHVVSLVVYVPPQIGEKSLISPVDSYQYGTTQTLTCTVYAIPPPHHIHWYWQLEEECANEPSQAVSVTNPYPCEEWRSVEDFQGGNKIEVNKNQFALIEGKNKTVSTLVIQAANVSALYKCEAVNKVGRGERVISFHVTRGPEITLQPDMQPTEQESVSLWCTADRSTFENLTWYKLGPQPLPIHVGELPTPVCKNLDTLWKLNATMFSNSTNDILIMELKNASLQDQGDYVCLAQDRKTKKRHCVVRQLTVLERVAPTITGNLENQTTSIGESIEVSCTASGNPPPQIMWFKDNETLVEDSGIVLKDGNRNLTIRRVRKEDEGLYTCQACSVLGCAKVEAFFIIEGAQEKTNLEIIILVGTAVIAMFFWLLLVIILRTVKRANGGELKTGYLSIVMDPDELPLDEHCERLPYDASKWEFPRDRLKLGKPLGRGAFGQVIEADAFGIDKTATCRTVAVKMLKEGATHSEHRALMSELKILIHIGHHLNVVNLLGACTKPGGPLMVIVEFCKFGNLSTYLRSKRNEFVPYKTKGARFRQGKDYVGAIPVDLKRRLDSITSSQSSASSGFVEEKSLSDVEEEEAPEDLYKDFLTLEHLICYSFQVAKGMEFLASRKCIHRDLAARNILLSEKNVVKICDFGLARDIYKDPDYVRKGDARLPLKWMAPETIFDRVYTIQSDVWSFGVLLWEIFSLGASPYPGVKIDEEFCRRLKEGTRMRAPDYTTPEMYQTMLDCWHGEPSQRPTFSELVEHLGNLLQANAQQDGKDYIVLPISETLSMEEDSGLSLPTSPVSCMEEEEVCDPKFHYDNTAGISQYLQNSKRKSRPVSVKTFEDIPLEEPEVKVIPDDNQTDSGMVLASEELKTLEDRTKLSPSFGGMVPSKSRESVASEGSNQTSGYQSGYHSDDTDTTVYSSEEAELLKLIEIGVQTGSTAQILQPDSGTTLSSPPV
Method in brief: (§2)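 HUVECs serum-starved overnight, pretreated 2 h with 1, 2.5, 5 or 10 μM compound, then stimulated 15 min with 50 ng/mL VEGF165. Lysed in Tris/EDTA/Triton/deoxycholate/SDS buffer with phosphatase and protease inhibitors. Protein equalized by Bradford, about 20 μg resolved on gradient SDS-PAGE. Blots probed for phospho and total VEGFR2 (Tyr1175), ERK1/2 (Thr202/Tyr204) and AKT (Ser473) against actin, with HRP/ECL detection.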

HT-29 [6] = assay: Induction of apoptosis in human HT-29 cells assessed as caspase-3 cleavage up to 20 uM after 24 to 72 hrs by Western blot analysis; type: cell-based
HUVEC [7] = assay: Effect on total FAK expression in VEGF-induced HUVEC at 1 to 20 uM pre-incubated for 2 hrs followed by VEGF stimulation and measured after 15 mins by Western blot analysis; type: ADME, cell-based; settings: human, 0.25 h
Method in brief: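 HUVECs serum-starved overnight, pretreated with compound (methods: 1, 2.5, 5, 10 μM for 2 h; legend: 1, 5, 10, 20 μM for 1.5 h), then VEGF 50 ng/mL (methods: VEGF165, 15 min; legend: 30 min); lysates equalized by Bradford, ~20 μg protein resolved on gradient SDS-PAGE, immunoblotted, ECL detection.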

HT-29 [8] = assay: Induction of apoptosis in human HT-29 cells assessed as PARP cleavage up to 20 uM after 24 to 72 hrs by Western blot analysis; type: cell-based
HUVEC [9] = assay: Induction of apoptosis in VEGF-stimulated HUVEC assessed as late apoptotic cells at 5 uM after 24 hrs by Annexin V-FITC/propidium iodide staining based flow cytometric analysis (reference value: 11.3%); type: cell-based; settings: human; method in brief: as §1
[10] = Induction of apoptosis in VEGF-stimulated HUVEC assessed as viable cells at 10 uM after 24 hrs by Annexin V-FITC/propidium iodide staining based flow cytometric analysis (reference value: 69.6%); type: cell-based; settings: human, read-out: Activity; method in brief: as §1
HT-29 [11] = assay: Antitumor activity against human HT-29 cells xenografted in mouse assessed as reduction in cell proliferation in tumor at 20 to 60 mg/kg, po administered every other day for 3 weeks and measured at 20 days post treatment by Ki-67 staining based assay; type: functional, organism-based
[12] = Toxicity in mouse xenografted with human HT-29 cells assessed as body weight at 20 to 60 mg/kg, po administered every other day for 3 weeks; type: organism-based; settings: in vivo, 504 h
Method in brief: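 HT29 cells implanted subcutaneously in the right flank of nude mice. At about 100 mm³, mice were randomized to vehicle (0.9% NaCl) or oral compound at 20, 40 and 60 mg/kg, with sunitinib at 40 mg/kg as reference. Body weight and tumor size recorded every other day.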

HT-29 [13] = assay: Antitumor activity against human HT-29 cells xenografted in mouse assessed as reduction in mTOR phosphorylation in tumor at 20 to 60 mg/kg, po administered every other day for 3 weeks and measured at 20 days post treatment by immunohistochemical staining; type: functional, organism-based
HUVEC [14] = assay: Antimigratory activity in HUVEC assessed as reduction in VEGF-induced cell migration at 1 to 2.5 uM by wound healing assay; settings: Homo sapiens, TDE = time-dependent effect
[15] = molecular target: Vascular endothelial growth factor receptor 2 (Homo sapiens) (UniProt P35968); assay: Inhibition of VEGFR2 in VEGF-stimulated HUVEC assessed as downregulation of AKT phosphorylation at Ser473 residue at 1 to 10 uM pre-incubated for 2 hrs followed by VEGF stimulation and measured after 15 mins by Western blot analysis; type: cell-based; method in brief: as §2
Chorioallantoic membrane = assay: Antiangiogenic activity in Leghorn chicken fertilized egg chorioallantoic membrane assessed as reduction in number of blood vessel formation at 20 nmol measured after 48 hrs by CAM assay relative to saline treated control; type: functional, tissue-based; settings: Gallus gallus
Method in brief: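 Fertile Leghorn eggs incubated at 37.8°C, 40% humidity; window opened on day 7; compound, sunitinib or 0.9% NaCl mixed with DMSO applied on filter paper onto CAM; 48 h incubation, methanol fixation, photography; nascent vessels counted.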

HT-29 [16] = assay: Induction of apoptosis in human HT-29 cells assessed as early apoptotic cells at 1 uM after 24 hrs by Annexin V-FITC/propidium iodide staining based flow cytometric analysis (reference value: 1.9%); type: cell-based; settings: ht-29, 24 h
HT-29 [17] = assay: Induction of apoptosis in human HT-29 cells assessed as late apoptotic cells at 5 uM after 24 hrs by Annexin V-FITC/propidium iodide staining based flow cytometric analysis (reference value: 12.3 to 13.4%); type: cell-based; settings: ht-29, 24 h
[18] = Induction of apoptosis in human HT-29 cells assessed as viable cells at 5 uM after 24 hrs by Annexin V-FITC/propidium iodide staining based flow cytometric analysis (reference value: 80.8 to 81.1%); type: cell-based; settings: read-out: Activity
HUVEC [19] = assay: Cytotoxicity against HUVEC at 1 to 5 uM measured after 48 hrs; type: cell-based; settings: human
HUVEC [20] = assay: Inhibition of Akt/mTOR signalling in VEGF-induced HUVEC assessed as reduction in mTOR phosphorylation at Ser2448 residue at 1 to 20 uM pre-incubated for 1.5 hrs followed by VEGF stimulation and measured after 30 mins by Western blot analysis; type: cell-based; settings: Homo sapiens
Method in brief: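 HUVECs were starved overnight, pretreated 1.5 h with 1, 5, 10 or 20 μM, then stimulated with VEGF (50 ng/mL) for 30 min. Lysates were equalized by Bradford assay, about 20 μg protein was resolved on gradient SDS-PAGE and immunoblotted with phospho-specific antibodies. Detection by HRP secondary antibodies and ECL.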

Which inhibition at 2.5 µM (HUVEC [1]) does the source give for `COc1ccc(NC(=O)c2cccc(/C=C3\CC(=O)N(c4ccc(C)cc4)C3=O)c2)cc1` here?
The inhibition at 2.5 µM was 73%.

And the Activity (HT-29 [2])?
Its Activity is 14.4%.

And the Activity (HUVEC [3])?
Its Activity is 5.4%.

And the Activity (HUVEC [4])?
Its Activity is “Non-Toxic”.

And the inhibition [5]?
Its inhibition is “Active”.

And the Activity (HT-29 [6])?
The Activity was “Non-Toxic”.

What about the Activity (HUVEC [7]) of the same molecule?
The Activity was “Not Active”.

What about the Activity (HT-29 [8]) of the same molecule?
Its Activity is “Non-Toxic”.

What about the Activity (HUVEC [9]) of the same molecule?
The Activity was 9.7%.

And the viability at 24 h, 10 µM [10]?
Its viability at 24 h, 10 µM is 72%.

What about the inhibition (HT-29 [11]) of the same molecule?
The inhibition was “Active”.

And the Activity [12]?
The Activity was “Non-Toxic”.

What about the inhibition (HT-29 [13]) of the same molecule?
Its inhibition is “Active”.

And the inhibition (HUVEC [14])?
The inhibition was “Tde”.

And the inhibition [15]?
The inhibition was “Active”.

What about the inhibition (Chorioallantoic membrane) of the same molecule?
Its inhibition is 96.4%.

And the Activity (HT-29 [16])?
The Activity was 1.3%.

What about the Activity (HT-29 [17]) of the same molecule?
The Activity was 15.9 to 18.4%.

And the viability at 24 h, 5 µM [18]?
The viability at 24 h, 5 µM was 75.8 to 77.9%.

What about the Activity (HUVEC [19]) of the same molecule?
The Activity was “Non-Toxic”.

What about the inhibition (HUVEC [20]) of the same molecule?
Its inhibition is “Active”.
